Assay results: ChEMBL document CHEMBL1149101, “New antibacterial agents derived from the DNA gyrase inhibitor cyclothialidine” (J Med Chem, 2004)
Values after ≈ are worked out from the molar mass of the structure shown.

Key:
Escherichia coli = assay: Minimum inhibitory concentration against Escherichia coli 25922; type: functional
In short: (§1)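 NCCLS agar dilution on Mueller–Hinton agar, compound incorporated into melted medium at 50 °C. Inoculum about 10⁴ CFU/spot from diluted overnight cultures, multipoint-applied.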

Enterococcus faecalis = assay: Minimum inhibitory concentration against Enterococcus faecalis 6; type: functional; in short: as §1
Staphylococcus aureus [1] = assay: In vivo effective dose was determined in septicaemic mice (Staphylococcus aureus Smith) when administration iv; type: functional
In short: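 Compound given iv as a gelatine microsuspension at 1 and 3 h post-challenge, 5 mice per group. ED50 (mg/kg) from day-4 survival by probit analysis.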

Staphylococcus aureus [2] = assay: Minimum inhibitory concentration against Staphylococcus aureus Smith; type: functional; in short: as §1
Staphylococcus aureus [3] = assay: Minimum inhibitory concentration against Staphylococcus aureus ATCC 25923; type: functional; in short: as §1
[4] = tested on: Stenotrophomonas maltophilia; assay: Minimum inhibitory concentration against Xanthomonas maltophilia AC739; type: functional; in short: as §1
[5] = tested on: Staphylococcus epidermidis; assay: Minimum inhibitory concentration against Staphylococcus epidermidis 16/2; type: functional; in short: as §1
[6] = target: DNA gyrase (Escherichia coli) (UniProt P0AES6+P0AES4)
Streptococcus pyogenes = assay: Minimum inhibitory concentration against Streptococcus pyogenes b15
Micrococcus luteus = assay: Minimum inhibitory concentration against Micrococcus luteus ATCC 8340; type: functional
In short: (§2)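 Agar dilution per NCCLS in BB2 agar + 1% Isovitalex + 7.5% sheep blood + menadione, compound added to melted medium at 50 °C. About 10⁴ CFU/spot from diluted overnight cultures, multipoint-inoculated.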

Neisseria meningitidis = assay: Minimum inhibitory concentration against Neisseria meningitides 69480; type: functional; in short: as §2
Staphylococcus aureus [7] = assay: Minimum inhibitory concentration against Staphylococcus aureus 887; type: functional; in short: as §2
[8] = Staphylococcus aureus, read-out: MIC
[9] = Staphylococcus aureus, ATCC 25923, read-out: MIC
[10] = Streptococcus pyogenes, read-out: MIC

MIC (Staphylococcus aureus [2]; [8])	MIC (Staphylococcus aureus [3]; [9])	MNEC [6]	MIC (Streptococcus pyogenes; [10])	MIC (Micrococcus luteus)	MIC (Neisseria meningitidis)	MIC (Staphylococcus aureus [7])	SMILES	other results
0.5 µg/mL (≈ 1.04 µM)	0.5 µg/mL (≈ 1.04 µM)	0.005 µg/mL	0.5 µg/mL (≈ 1.04 µM)				COc1cc(O)c2c(c1C)C(=O)O[C@H](CO)CCC/C(S)=N/[C@H](c1nc(C)no1)CSC2	MIC (Escherichia coli): > 64 µg/mL; MIC (Enterococcus faecalis): 0.5 µg/mL (≈ 1.04 µM); ED50 (Staphylococcus aureus [1]): 8.5 mg/kg; MIC [4]: 4 µg/mL (≈ 8.31 µM); MIC [5]: < 0.12 µg/mL
		0.1 µg/mL	16 µg/mL (≈ 33.1 µM)	16 µg/mL (≈ 33.1 µM)	4 µg/mL (≈ 8.27 µM)	> 64 µg/mL	COc1cc(O)c2c(c1C)C(=O)OC[C@H](NC(=O)OC(C)(C)C)C(=O)N[C@H](C(N)=O)CSC2	
		> 1 µg/mL					COC(=O)[C@@H]1CSCc2c(O)cc(OC)c(C)c2C(=O)OCCCCCCCC/C(S)=N/1	
128 µg/mL (≈ 257 µM)	> 64 µg/mL	0.2 µg/mL	64 µg/mL (≈ 128 µM)	16 µg/mL (≈ 32.1 µM)	16 µg/mL (≈ 32.1 µM)	64 µg/mL (≈ 128 µM)	COC(=O)[C@@H]1CSCc2c(O)cc(OC)c(C)c2C(=O)OCC(NC(=O)OC(C)(C)C)C(=O)N1 (stereo partly specified)	MIC (Escherichia coli): > 64 µg/mL; MIC (Enterococcus faecalis): 64 µg/mL (≈ 128 µM); MIC [4]: > 64 µg/mL; MIC [5]: 64 µg/mL (≈ 128 µM); MIC (Streptococcus pyogenes): 64 µg/mL (≈ 128 µM)
		0.004 µg/mL					COc1cc(O)c2c(c1C)C(=O)OCCC/C(S)=N/[C@H](c1nc(C)no1)CSC2	
2 µg/mL (≈ 5.01 µM)	2 µg/mL (≈ 5.01 µM)	0.05 µg/mL	4 µg/mL (≈ 10 µM)				COC(=O)[C@@H]1CSCc2c(O)cc(OC)c(C)c2C(=O)OCC/C(S)=N/1	MIC (Escherichia coli): > 64 µg/mL; MIC (Enterococcus faecalis): 4 µg/mL (≈ 10 µM); MIC (Staphylococcus aureus [2]): 2 µg/mL (≈ 5.01 µM); MIC (Staphylococcus aureus [3]): 2 µg/mL (≈ 5.01 µM); MIC [4]: 8 µg/mL (≈ 20 µM); MIC [5]: 0.5 µg/mL (≈ 1.25 µM)
		0.1 µg/mL	16 µg/mL (≈ 30.6 µM)	8 µg/mL (≈ 15.3 µM)	4 µg/mL (≈ 7.64 µM)	16 µg/mL (≈ 30.6 µM)	C=CCNC(=O)[C@@H]1CSCc2c(O)cc(OC)c(C)c2C(=O)OC[C@H](NC(=O)OC(C)(C)C)C(=O)N1	
		10 µg/mL	> 64 µg/mL	> 64 µg/mL		> 64 µg/mL	COc1cc(O)c2c(c1C)C(=O)OC[C@H](NC(=O)OC(C)(C)C)C(=O)N[C@H](C(=O)O)CSC2	
32 µg/mL (≈ 75.2 µM)	> 64 µg/mL	2 µg/mL					COC(=O)[C@@H]1CSCc2c(O)cc(OC)c(C)c2C(=O)OCCCCCC(=O)N1	
16 µg/mL (≈ 36.2 µM)	32 µg/mL (≈ 72.5 µM)	0.5 µg/mL					COC(=O)[C@@H]1CSCc2c(O)cc(OC)c(C)c2C(=O)OCCCCC/C(S)=N/1	
32 µg/mL (≈ 80.5 µM)	64 µg/mL (≈ 161 µM)	2 µg/mL					COC(=O)[C@@H]1CSCc2c(O)cc(OC)c(C)c2C(=O)OCCCC(=O)N1	
		> 1 µg/mL		> 128 µg/mL			COC(=O)[C@@H]1CSCc2c(O)cccc2C(=O)OCC(NC(=O)OC(C)(C)C)C(=O)N1 (stereo partly specified)	
> 64 µg/mL	> 64 µg/mL	0.2 µg/mL					COC(=O)[C@@H]1CSCc2c(O)cc(OC)c(C)c2C(=O)OC/C(S)=N/1	
> 64 µg/mL	> 64 µg/mL	> 1 µg/mL					COC(=O)[C@@H]1CSCc2c(O)cc(OC)c(C)c2C(=O)OCC(=O)N1	
128 µg/mL (≈ 264 µM)	> 64 µg/mL	0.2 µg/mL	32 µg/mL (≈ 66 µM)	16 µg/mL (≈ 33 µM)	16 µg/mL (≈ 33 µM)	> 64 µg/mL	COC(=O)[C@@H]1CSCc2c(O)cc(O)c(C)c2C(=O)OCC(NC(=O)OC(C)(C)C)C(=O)N1 (stereo partly specified)	MIC (Escherichia coli): > 64 µg/mL; MIC (Enterococcus faecalis): 64 µg/mL (≈ 132 µM); MIC [4]: > 64 µg/mL; MIC [5]: 64 µg/mL (≈ 132 µM); MIC (Streptococcus pyogenes): 64 µg/mL (≈ 132 µM)
		1 µg/mL		128 µg/mL (≈ 264 µM)	32 µg/mL (≈ 66 µM)		COC(=O)[C@@H]1CSCc2c(O)cc(O)c(C)c2C(=O)OC[C@@H](NC(=O)OC(C)(C)C)C(=O)N1	
		0.4 µg/mL	16 µg/mL (≈ 40.3 µM)	16 µg/mL (≈ 40.3 µM)	8 µg/mL (≈ 20.1 µM)	16 µg/mL (≈ 40.3 µM)	COC(=O)[C@@H]1CSCc2c(O)cc(OC)c(C)c2C(=O)OC[C@H](C)C(=O)N1	
		1 µg/mL		128 µg/mL (≈ 214 µM)		> 64 µg/mL	COC(=O)[C@@H]1CSCc2c(O)cc(O)c(C)c2C(=O)OCC(NC(=O)[C@H]2C(O)CCN2C(=O)OC(C)(C)C)C(=O)N1 (stereo partly specified)	
		0.4 µg/mL		64 µg/mL (≈ 118 µM)	32 µg/mL (≈ 59.1 µM)		COC(=O)[C@@H]1CSCc2c(O)cccc2C(=O)OCC(NC(=O)[C@H](CO)NC(=O)OC(C)(C)C)C(=O)N1 (stereo partly specified)	
		0.25 µg/mL		16 µg/mL (≈ 43.3 µM)	32 µg/mL (≈ 86.6 µM)		COC(=O)[C@@H]1CSCc2c(O)cc(O)c(C)c2C(=O)OCCC(=O)N1	
		0.002 µg/mL					COc1cc(O)c2c(c1C)C(=O)CCCCC/C(S)=N/[C@H](c1nc(CNC(C)C)no1)CSC2.Cl	
		2.5 µg/mL	64 µg/mL (≈ 136 µM)	64 µg/mL (≈ 136 µM)	64 µg/mL (≈ 136 µM)	> 64 µg/mL	COc1cc(O)c2c(c1C)C(=O)OC[C@H](NC(=O)OC(C)(C)C)C(=O)N[C@H](CO)CSC2	
		0.01 µg/mL					COc1cc(O)c2c(c1C)C(=O)O[C@H](CO)CC/C(S)=N/[C@H](c1nc(C)no1)CSC2	
> 64 µg/mL	> 64 µg/mL	> 1 µg/mL					COC(=O)[C@@H]1CSCc2c(O)cc(OC)c(C)c2C(=O)OCCCCCCC(=O)N1	
> 64 µg/mL	> 64 µg/mL	2 µg/mL					COC(=O)c1c(C)c(OC)cc(O)c1CSC[C@H](NC(C)=O)C(=O)OC	
